According to ChEMBL document CHEMBL4765233, “From Lead to Drug Candidate: Optimization of 3-(Phenylethynyl)-1H-pyrazolo[3,4-d]pyrimidin-4-amine Derivatives as Agents for the Treatment of Triple Negative Breast Cancer” (J Med Chem, 2016):

What was measured:
MDA-MB-231 [1] = test: Antiproliferative activity against human MDA-MB-231 cells assessed as reduction in cell viability incubated for 72 hrs by MTT assay; format: functional, cell-based; settings: MDA-MB-231, 72 h
Procedure, shortened: (§1)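 MTT viability assay. ATCC cell lines were grown in designated medium with 10% FBS at 37 °C, 5% CO2. Cells seeded at 1500−30000 per well and incubated 24 h, then exposed to compound (0−10 μg/mL) for 72 h. MTT added for 2−4 h. Formazan dissolved in DMSO (adherent) or acidified SDS overnight (suspension), absorbance read at 570 nm. Triplicates; IC50 calculated.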

MDA-MB-435 = test: Antiproliferative activity against human MDA-MB-435 cells assessed as reduction in cell viability incubated for 72 hrs by MTT assay; format: functional, cell-based; settings: MDA-MB-435, 72 h; procedure, shortened: as §1
[2] = Toxicity in SCID mouse xenografted with MDA-MB-231 cells assessed as animal death at 40 mg/kg, po qd for 21 days; format: organism-based; settings: in vivo, dose 40 mg/kg/day, time 21 day, read-out: Activity
Procedure, shortened: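 SCID mice aged 5–6 weeks were injected subcutaneously with 100 μL of MDA-MB-231 cells resuspended at 5 × 10^7 per mL. When tumours reached 150–200 mm3, mice were randomised into groups of 3 or 6. Dosing was oral and daily, in sterile water with 25% PEG400 plus 5% DMSO. Side effects were checked daily and body weight every 3 days.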

HepG2 = test: Antiproliferative activity against human HepG2 cells assessed as reduction in cell viability incubated for 72 hrs by MTT assay; format: ADME, cell-based; settings: HepG2, 72 h
[3] = Toxicity in SCID mouse xenografted with MDA-MB-231 cells assessed as change in body weight at 40 mg/kg, po qd for 21 days and measured every 3 days; format: organism-based; settings: in vivo, 504 h, dose 40 mg/kg/day, time 21 day
Procedure, shortened: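 Exponential-phase cells washed and injected subcutaneously (5 × 10^6 cells in 100 μL) into 5–6-week SCID mice. At 150–200 mm3, mice randomised to groups of 6. Oral dosing daily in water with 25% PEG400 and 5% DMSO; paclitaxel 10 mg/kg weekly by tail vein. Body weight measured every 3 days and side effects checked daily.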

MDA-MB-231 [4] = test: Antitumor activity against human MDA-MB-231 cells xenografted in SCID mouse assessed as tumor growth inhibition at 40 mg/kg, po qd for 21 days and measured every 3 days; format: functional; settings: MDA-MB-231, po, 504 h, time 21 day
Procedure, shortened: (§2)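 SCID mice (5−6 weeks) injected subcutaneously with 100 μL of cells at 5 × 10^7/mL. At 150−200 mm3 mice randomized, 6 per group. Oral compounds given in water with 25% PEG400 plus 5% DMSO; paclitaxel given 10 mg/kg/week iv. Tumor volume a×b²/2 and body weight measured every 3 days. Inhibition rate (c−d)/c×100% against vehicle control.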

[5] = Toxicity in SCID mouse xenografted with MDA-MB-231 cells assessed as animal death at 40 mg/kg, po qd for 15 days; format: organism-based; settings: in vivo, dose 40 mg/kg/day, time 15 day, read-out: Activity
[6] = Toxicity in SCID mouse xenografted with MDA-MB-231 cells assessed as change in body weight at 40 mg/kg, po qd for 15 days and measured every 3 days; format: organism-based; settings: in vivo, 360 h, dose 40 mg/kg/day, time 15 day
MDA-MB-231 [7] = test: Antitumor activity against human MDA-MB-231 cells xenografted in SCID mouse assessed as tumor growth inhibition at 40 mg/kg, po qd for 15 days and measured every 3 days; format: functional; settings: MDA-MB-231, po, 360 h, time 15 day; procedure, shortened: as §2
MDA-MB-231 [8] = test: Antitumor activity against human MDA-MB-231 cells xenografted in SCID mouse assessed as tumor growth inhibition at 20 mg/kg, po qd for 15 days and measured every 3 days; settings: MDA-MB-231, po, 360 h, read-out: INH
[9] = Cmax in Sprague-Dawley rat at 10 mg/kg, po administered via gavage by LC-MS analysis; format: ADME, organism-based; set-up: route oral, dose 10 mg/kg; settings: in vivo
[10] = Tmax in Sprague-Dawley rat at 10 mg/kg, po administered via gavage by LC-MS analysis; format: ADME, organism-based; settings: in vivo
[11] = Toxicity in SCID mouse xenografted with MDA-MB-231 cells assessed as change in body weight at 20 mg/kg, po qd for 15 days and measured every 3 days; format: organism-based; settings: in vivo, 360 h, dose 20 mg/kg/day, time 15 day
[12] = AUC (0 to t) in Sprague-Dawley rat at 10 mg/kg, po administered via gavage by LC-MS analysis; format: ADME, organism-based; set-up: dose 10 mg/kg; settings: in vivo
[13] = AUC (0 to infinity) in Sprague-Dawley rat at 10 mg/kg, po administered via gavage by LC-MS analysis; format: ADME, organism-based; set-up: time infinity, route oral, dose 10 mg/kg; settings: in vivo
[14] = Half-life in Sprague-Dawley rat at 10 mg/kg, po administered via gavage by LC-MS analysis; format: ADME, organism-based; settings: in vivo
[15] = Toxicity in SCID mouse xenografted with MDA-MB-231 cells assessed as animal death at 20 mg/kg, po qd for 15 days; format: organism-based; settings: in vivo, dose 20 mg/kg/day, time 15 day, read-out: Activity
[16] = molecular target: Voltage-gated inwardly rectifying potassium channel KCNH2 (Homo sapiens, UniProt Q12809); test: Inhibition of human ERG expressed in CHO cells at -80 mV holding potential by automated Qpatch electrophysiological assay
[17] = Acute toxicity in Sprague-Dawley rat assessed as histopathological changes in liver at 100 mg/kg, po administered as single dose measured after 24 hrs by H and E staining based light microscope analysis; format: organism-based; settings: in vivo
Procedure, shortened: (§3)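 Sprague-Dawley rats received a single oral dose of 100 mg/kg in sterile water with 25% (v/v) PEG400 plus 5% DMSO. Organs were examined by histology and immunohistochemistry for pathological changes. Behaviour and side effects were checked daily.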

[18] = Acute toxicity in Sprague-Dawley rat assessed as histopathological changes in kidney at 100 mg/kg, po administered as single dose measured after 24 hrs by H and E staining based light microscope analysis; format: organism-based; settings: in vivo; procedure, shortened: as §3
[19] = Acute toxicity in Sprague-Dawley rat assessed as histopathological changes in heart at 100 mg/kg, po administered as single dose measured after 24 hrs by H and E staining based light microscope analysis; format: organism-based; settings: in vivo; procedure, shortened: as §3
[20] = Acute toxicity in Sprague-Dawley rat assessed as histopathological changes in spleen at 100 mg/kg, po administered as single dose measured after 24 hrs by H and E staining based light microscope analysis; format: organism-based; settings: in vivo; procedure, shortened: as §3
[21] = Acute toxicity in Sprague-Dawley rat assessed as histopathological changes in lungs at 100 mg/kg, po administered as single dose measured after 24 hrs by H and E staining based light microscope analysis; format: organism-based; settings: in vivo; procedure, shortened: as §3

Chain of Voltage-gated inwardly rectifying potassium channel KCNH2 (Q12809 whole entry): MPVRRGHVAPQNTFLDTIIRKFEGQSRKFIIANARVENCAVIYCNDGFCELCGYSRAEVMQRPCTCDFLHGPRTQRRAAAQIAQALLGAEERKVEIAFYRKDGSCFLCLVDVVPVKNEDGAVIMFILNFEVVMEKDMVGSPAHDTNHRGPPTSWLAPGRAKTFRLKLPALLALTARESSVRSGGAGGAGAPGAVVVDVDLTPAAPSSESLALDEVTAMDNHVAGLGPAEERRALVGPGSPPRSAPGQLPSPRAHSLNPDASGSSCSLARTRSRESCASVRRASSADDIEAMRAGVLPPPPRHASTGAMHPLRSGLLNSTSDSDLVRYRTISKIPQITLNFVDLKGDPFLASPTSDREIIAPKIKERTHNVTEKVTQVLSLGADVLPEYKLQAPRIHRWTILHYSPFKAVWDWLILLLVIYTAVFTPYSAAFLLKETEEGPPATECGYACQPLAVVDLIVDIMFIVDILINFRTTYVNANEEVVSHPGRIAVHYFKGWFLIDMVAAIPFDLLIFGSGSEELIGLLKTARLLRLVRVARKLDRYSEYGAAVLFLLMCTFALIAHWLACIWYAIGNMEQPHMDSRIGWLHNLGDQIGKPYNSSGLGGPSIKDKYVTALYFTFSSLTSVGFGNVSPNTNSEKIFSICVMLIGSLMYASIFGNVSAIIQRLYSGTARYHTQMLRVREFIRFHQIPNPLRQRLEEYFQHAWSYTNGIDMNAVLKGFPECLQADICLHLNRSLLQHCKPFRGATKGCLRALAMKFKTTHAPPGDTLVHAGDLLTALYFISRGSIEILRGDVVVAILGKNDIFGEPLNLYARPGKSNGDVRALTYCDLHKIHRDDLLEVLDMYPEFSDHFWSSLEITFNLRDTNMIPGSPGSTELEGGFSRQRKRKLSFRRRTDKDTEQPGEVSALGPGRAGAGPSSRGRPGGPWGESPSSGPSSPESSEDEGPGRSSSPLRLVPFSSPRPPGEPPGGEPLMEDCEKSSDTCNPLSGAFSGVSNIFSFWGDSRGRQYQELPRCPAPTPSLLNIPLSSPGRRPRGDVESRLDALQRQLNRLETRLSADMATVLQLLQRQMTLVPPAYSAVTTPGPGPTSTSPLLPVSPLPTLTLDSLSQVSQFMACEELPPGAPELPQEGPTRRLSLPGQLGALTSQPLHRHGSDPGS

Compound | IC50 (MDA-MB-231 [1]) | IC50 (MDA-MB-435) | mortality at 504 h [2] | IC50 (HepG2) | Activity [3] | inhibition in vivo at 40 mg/kg/day (MDA-MB-231 [4]) | mortality at 360 h [5] | Activity [6] | inhibition in vivo at 40 mg/kg/day (MDA-MB-231 [7]) | IC50 [16] | other results
COc1ccc(C(=O)Nc2ccc(C)c(C#Cc3nn(C4CCN(C)CC4)c4ncnc(N)c34)c2)cc1C(F)(F)F | 24 nM | 832 nM | 0% | 2200 nM | – | – | – | – | – | – | –
Cc1ccc(NC(=O)c2ccc(Cl)c(C(F)(F)F)c2)cc1C#Cc1nn(C2CCN(C)CC2)c2ncnc(N)c12 | 31 nM | 27 nM | 0% | > 10000 nM | -6.7% | 70.5% | – | – | – | – | –
Cc1ccc(NC(=O)c2cnc(C(C)(C)C)s2)cc1C#Cc1nn(C2CCN(C)CC2)c2ncnc(N)c12 | 78 nM | 20 nM | 0% | > 10000 nM | -5.3% | 87% | – | – | – | – | –
Cc1ccc(C(=O)Nc2cccc(C(F)(F)F)c2)cc1C#Cc1nn(C2CCN(C)CC2)c2ncnc(N)c12 | 9 nM | 170 nM | – | 7700 nM | – | – | 0% | -13.2% | 91.2% | – | –
Cc1ccc(NC(=O)c2cccc(C(F)(F)F)c2)cc1C#Cc1nn([C@H]2CC[C@H](O)CC2)c2ncnc(N)c12 | – | – | – | – | – | – | 0% | 3.1% | 89.1% | – | inhibition in vivo at 20 mg/kg/day (MDA-MB-231 [8]): 79.6%; Cmax [9]: 128 ng/mL; Tmax [10]: 6 h; Activity [11]: 3.5%; AUC(0-t) [12]: 960 ng·h/mL; AUC(0-inf) [13]: 976 ng·h/mL; half-life [14]: 4.7 h; mortality at 360 h [15]: 0%
Cc1ccc(NC(=O)c2cccc(C(F)(F)F)c2)cc1C#Cc1nn([C@H]2CC[C@@H](O)CC2)c2ncnc(N)c12 | – | – | – | 7900 nM | – | – | – | – | – | – | inhibition in vivo at 20 mg/kg/day (MDA-MB-231 [8]): 70.2%; Activity [11]: -2%; mortality at 360 h [15]: 0%
Cc1ccc(NC(=O)c2ccc(Cl)cc2)cc1C#Cc1nn(C2CCN(C)CC2)c2ncnc(N)c12 | 33 nM | 111 nM | 0% | 7600 nM | -16% | 90.1% | – | – | – | – | –
Cc1ccc(NC(=O)c2cccc(C(F)(F)F)c2)cc1C#Cc1nn(C[C@H](C)CO)c2ncnc(N)c12 | 10 nM | 10 nM | – | > 10000 nM | – | – | 0% | -8.2% | 77.3% | > 30000 nM | –
Cc1ccc(NC(=O)c2cccc(C(F)(F)F)c2)cc1C#Cc1nn(C2CCN(C)CC2)c2ncnc(N)c12 | 13 nM | 80 nM | 0% | > 10000 nM | -3.1% | 90.7% | – | – | – | 600 nM | –
Cc1ccc(NC(=O)c2cccc(C(F)(F)F)c2)cc1C#Cc1nn(C[C@@H](C)CO)c2ncnc(N)c12 | 17 nM | 10 nM | – | 9500 nM | – | – | 0% | -3.2% | 78.1% | > 30000 nM | –
Cc1ccc(NC(=O)c2ccc(Cl)c(C(F)(F)F)c2)cc1C#Cc1nn(C[C@H](C)CO)c2ncnc(N)c12 | 17 nM | 323 nM | – | > 10000 nM | – | – | – | – | – | > 30000 nM | –
CCn1nc(C#Cc2cc(C(=O)Nc3ccc(CN4CCN(C)CC4)c(C(F)(F)F)c3)ccc2C)c2c(N)ncnc21 | – | – | – | – | – | – | – | – | – | – | Activity [17]: Toxic; Activity [18]: Toxic; Activity [19]: Toxic; Activity [20]: Toxic; Activity [21]: Toxic
Cc1ccc(NC(=O)c2ccc(Cl)c(C(F)(F)F)c2)cc1C#Cc1nn([C@H]2CC[C@H](O)CC2)c2ncnc(N)c12 | 16 nM | 37 nM | – | > 10000 nM | – | – | 0% | -13.4% | 96.1% | > 30000 nM | –
Cc1ccc(NC(=O)c2ccc(C)c(C(F)(F)F)c2)cc1C#Cc1nn(C2CCN(C)CC2)c2ncnc(N)c12 | 44 nM | 40 nM | 0% | > 10000 nM | -4.5% | 69.8% | – | – | – | – | –
Cc1ccc(NC(=O)c2ccc(C)c(C(F)(F)F)c2)cc1C#Cc1nn(C[C@H](C)CO)c2ncnc(N)c12 | 43 nM | 61 nM | – | > 10000 nM | – | – | 0% | -11.3% | 97.1% | > 30000 nM | –
